In data set [1] the target is T1, Cytochrome P450 3A4 (Homo sapiens, UniProt P08684). Kind of data set: Induction of CYP3A4 in CRISPR/Cas9-mediated CYP3A5 knock-out and doxycycline-induced CYP3A4 overexpressing human AsPC1 cells assessed as increase in 1-hydroxymidazolam formation using midazolam as substrate pretreated with doxycycline for 24 hrs followed by incubation with compound at higher concentrations for 24 hrs by LC-MS/MS analysis. The note with it: aspc1, 24 h. In kind it is ADME, cell-based. The essentials: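 AsPC-1 CYP3A5−/− cells with Dox-inducible CYP3A4, 10,000 cells/well, induced with 100 ng/mL doxycycline. 24 h later given compound (16-point 1:2 series, 0.0003–10 μM) plus 5 μM midazolam, final DMSO 0.66%, for 24 h. Quenched with acetonitrile containing warfarin internal standard. 1-Hydroxymidazolam measured by LC-MS/MS and normalized to DMSO control (100%).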
T1 sequence (P08684 whole entry): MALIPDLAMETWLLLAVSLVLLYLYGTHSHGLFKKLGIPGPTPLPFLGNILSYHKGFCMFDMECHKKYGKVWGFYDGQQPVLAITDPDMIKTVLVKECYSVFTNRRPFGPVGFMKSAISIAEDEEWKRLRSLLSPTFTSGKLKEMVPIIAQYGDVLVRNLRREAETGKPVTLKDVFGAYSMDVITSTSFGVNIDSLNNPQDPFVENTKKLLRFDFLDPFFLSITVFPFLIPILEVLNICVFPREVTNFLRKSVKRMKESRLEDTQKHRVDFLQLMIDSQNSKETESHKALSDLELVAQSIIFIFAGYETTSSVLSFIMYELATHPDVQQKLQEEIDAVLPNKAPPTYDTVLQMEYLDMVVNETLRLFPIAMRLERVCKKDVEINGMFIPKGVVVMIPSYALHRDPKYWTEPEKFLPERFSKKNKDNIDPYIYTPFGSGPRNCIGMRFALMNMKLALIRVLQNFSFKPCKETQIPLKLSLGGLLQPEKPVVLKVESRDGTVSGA

For data set [2], the target named is T1, Cytochrome P450 3A4. Kind of data set: Inhibition of human recombinant CYP3A4 expressed in supersomes assessed as decrease in formation of D-luciferin at 1.89 uM using luciferin-IPA as substrate incubated for 10 mins in presence of NADPH by P450-Glo luminescence assay relative to control. The note with it: recombinant enzyme. In kind it is ADME. The essentials: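 P450-Glo assay with supersomes containing POR, cytochrome b5 and recombinant human CYP3A4, 0.1 pmol enzyme. Run in 100 mM KPO4 pH 7.4 with 3 μM Luciferin-IPA, started with NADPH, 10 min at 37 °C. Detection reagent added for 20 min at room temperature, then luminescence read. Final DMSO 0.1%.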

In data set [3] the target is Cytochrome P450 2C19 (Homo sapiens, UniProt P33261). Kind of data set: Inhibition of CYP2C19 in human liver microsomes assessed as formation of 4-hydroxymephenytoin at 1.85 uM using mephenytoin as substrate incubated for 60 mins in presence of NADPH by LC-MS/MS analysis. In kind it is ADME. To be noted: 1 h. The essentials:
(§1)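 Pooled human liver microsomes with 2 mM NADPH in 100 mM KPO4 pH 7.4, 5 mM MgCl2, 37 °C, technical triplicate, final DMSO 0.2%. Probe (substrate, level, protein, time): 1A2 tacrine 5 μM, 0.2 mg/mL, 10 min; 2B6 bupropion 100 μM, 0.25 mg/mL, 10 min; 2C8 amodiaquine 5 μM, 0.25 mg/mL, 10 min; 2C9 tolbutamide 100 μM, 0.5 mg/mL, 15 min; 2C19 mephenytoin 100 μM, 0.25 mg/mL, 60 min; 2D6 dextromethorphan 5 μM, 0.5 mg/mL, 10 min; 3A4 midazolam 2.5 μM or testosterone 50 μM, 0.25 mg/mL, 10 min. Methanol quench, metabolites measured by LC-MS/MS.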

Data set [4] has as its target Cytochrome P450 2D6 (Homo sapiens, UniProt P10635). The data set is described as follows: Inhibition of CYP2D6 in human liver microsomes at 1.85 uM using dextromethorphan as substrate incubated for 10 mins in presence of NADPH by LC-MS/MS analysis. In kind it is ADME. The essentials: as §1
Data set [5] addresses T1, Cytochrome P450 3A4. The data set is described as follows: Inhibition of CYP3A4 in CRISPR/Cas9-mediated CYP3A5 knock-out and doxycycline-induced CYP3A4 overexpressing human AsPC1 cells assessed as decrease in 1-hydroxymidazolam formation using midazolam as substrate pretreated with doxycycline for 24 hrs followed by incubation with compound for 24 hrs by LC-MS/MS analysis. In kind it is ADME, cell-based. The essentials: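 AsPC-1 CYP3A5−/− cells with Dox-inducible CYP3A4, 10,000 cells/well, induced with 100 ng/mL doxycycline. Quenched with acetonitrile containing warfarin internal standard. 1-Hydroxymidazolam measured by LC-MS/MS and normalized to DMSO control (100%).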

Data set [6] relates to ASPC1. Kind of data set: Increase in CYP3A4 expression in CRISPR/Cas9-mediated CYP3A5 knock-out and doxycycline-induced CYP3A4 overexpressing human AsPC1 cells at 1 uM after 24 hrs by Western blot analysis. In kind it is ADME, cell-based. To be noted: aspc1, 24 h. The essentials: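 Overexpression was induced with 100 ng/mL doxycycline. […] Blots were probed with anti-CYP3A4 K03 (also detects CYP3A5) and β-actin, with infrared dye secondaries. Bands were normalized to actin across triplicate gels, with DMSO set as 1.0.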

For data set [7], the system named is ASPC1. The data set is described as follows: Cytotoxicity against wild type human AsPC1 cells assessed as cell growth. In kind it is cell-based. The essentials:
(§2)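 Cells seeded at 10,000/well. Dox-inducible lines were induced with 100 ng/mL doxycycline, then treated 24 h later with compound at 16 two-fold dilutions (0.0003–10 μM) plus 5 μM midazolam, in 0.66% DMSO final, for 24 h. Phase-contrast confluence imaging followed. Values were normalized to six 0.66% DMSO replicates and fitted with a three-parameter log(inhibitor) vs response curve.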

The test system of data set [8] is ASPC1. Kind of data set: Cytotoxicity against lentiviral pLVX-TRE3G-ZsGreen1-CYP3A5 transduced wild type human AsPC1 cells overexpressing CYP3A5 assessed as cell growth. In kind it is ADME, cell-based. The essentials: as §2
The test system of data set [9] is ASPC1. The data set is described as follows: Cytotoxicity against doxycycline-induced CYP3A5 overexpressing wild type human AsPC1 cells assessed as cell growth. In kind it is ADME, cell-based. The essentials:
as §2

The test system of data set [10] is ASPC1. The data set is described as follows: Cytotoxicity against CRISPR/Cas9-mediated CYP3A5 knock-out and lentiviral pLVX-TRE3G-ZsGreen1-CYP3A5 transduced human AsPC1 cells overexpressing CYP3A5 assessed as cell growth. In kind it is ADME, cell-based. The essentials:
as §2

The target of data set [11] is T2, Cytochrome P450 3A5 (Homo sapiens, UniProt P20815). The data set is described as follows: Binding affinity to heme in His-tagged CYP3A5 (unknown origin) expressed in Escherichia coli DH5alpha assessed as formation of five-coordinate ferric heme iron by measuring type 1 Soret shift from 417 nm (low spin) to 395 nm (high spin) by UV-vis spectrophotometric titration analysis. The essentials: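 Purified recombinant His-tagged CYP3A5 titrated with successive ligand additions until heme absorbance stopped changing. The ligand-free spectrum was subtracted to give difference spectra. Peak-minus-trough values were plotted against ligand concentration and fitted to a binding equation for Kd. Wavelength pairs: ΔA 386–418 nm for the type I shift; ΔA 432–410 nm for the type II shift.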
T2 sequence (P20815 whole entry): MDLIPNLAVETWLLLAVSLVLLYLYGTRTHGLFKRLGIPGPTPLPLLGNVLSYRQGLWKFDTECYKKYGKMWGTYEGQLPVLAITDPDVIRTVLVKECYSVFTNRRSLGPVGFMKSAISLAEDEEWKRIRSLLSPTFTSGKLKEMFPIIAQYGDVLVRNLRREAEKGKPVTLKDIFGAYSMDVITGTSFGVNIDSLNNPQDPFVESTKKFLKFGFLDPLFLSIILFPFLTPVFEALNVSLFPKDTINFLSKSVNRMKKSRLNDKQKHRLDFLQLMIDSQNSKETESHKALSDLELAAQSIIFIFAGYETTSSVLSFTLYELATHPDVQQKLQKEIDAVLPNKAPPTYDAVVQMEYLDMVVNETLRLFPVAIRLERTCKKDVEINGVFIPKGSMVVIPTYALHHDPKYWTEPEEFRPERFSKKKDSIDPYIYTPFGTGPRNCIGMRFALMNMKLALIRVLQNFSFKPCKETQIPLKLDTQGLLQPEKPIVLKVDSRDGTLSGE

In data set [12] the target is T1, Cytochrome P450 3A4. The data set is described as follows: Binding affinity to His-tagged CYP3A4 (unknown origin) expressed in Escherichia coli DH5alpha assessed as formation of Soret band at 386 nm with low decrease in low-spin soret maxima at 416 nm by UV-vis spectrophotometric titration analysis. In kind it is ADME. The arrangement: dose or concentration left out as unconfirmed. The essentials: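 Recombinant His-tagged enzyme expressed in E. coli with groESL chaperones, purified by Ni-NTA, CM-sepharose and S-200 gel filtration (Rz ≥1.3). Ligand added stepwise until heme absorbance stopped changing. Difference spectra taken against the ligand-free spectrum. Peak-minus-trough ΔAbs (388–418 nm) plotted against ligand concentration and fitted with equation 2 for Kd.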

Data set [13] has as its target T2, Cytochrome P450 3A5. The data set is described as follows: Binding affinity to His-tagged CYP3A5 (unknown origin) expressed in Escherichia coli DH5alpha assessed as five-coordinate HS ferric heme iron state formation with displacement of distal water ligand by EPR spectroscopy. The essentials:
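Continuous-wave X-band EPR of purified recombinant enzyme, alone and in complex with ligand. Spectra were compared against the ligand-free form.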

Sequence of Cytochrome P450 2D6 (P10635 whole entry): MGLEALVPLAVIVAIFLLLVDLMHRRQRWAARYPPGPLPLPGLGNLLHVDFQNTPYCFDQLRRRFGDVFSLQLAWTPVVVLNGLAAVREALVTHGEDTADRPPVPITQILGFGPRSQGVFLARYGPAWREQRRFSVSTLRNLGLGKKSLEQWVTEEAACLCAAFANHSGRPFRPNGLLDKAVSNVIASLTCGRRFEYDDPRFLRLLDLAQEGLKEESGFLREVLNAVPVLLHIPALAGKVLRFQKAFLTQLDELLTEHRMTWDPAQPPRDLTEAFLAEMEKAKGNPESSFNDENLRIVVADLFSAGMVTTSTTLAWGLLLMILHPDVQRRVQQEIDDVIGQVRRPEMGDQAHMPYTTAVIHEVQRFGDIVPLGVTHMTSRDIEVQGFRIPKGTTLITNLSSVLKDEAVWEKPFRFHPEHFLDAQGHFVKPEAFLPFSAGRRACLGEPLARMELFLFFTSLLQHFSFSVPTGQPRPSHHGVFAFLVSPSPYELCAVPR
Sequence of Cytochrome P450 2C19 (P33261 whole entry): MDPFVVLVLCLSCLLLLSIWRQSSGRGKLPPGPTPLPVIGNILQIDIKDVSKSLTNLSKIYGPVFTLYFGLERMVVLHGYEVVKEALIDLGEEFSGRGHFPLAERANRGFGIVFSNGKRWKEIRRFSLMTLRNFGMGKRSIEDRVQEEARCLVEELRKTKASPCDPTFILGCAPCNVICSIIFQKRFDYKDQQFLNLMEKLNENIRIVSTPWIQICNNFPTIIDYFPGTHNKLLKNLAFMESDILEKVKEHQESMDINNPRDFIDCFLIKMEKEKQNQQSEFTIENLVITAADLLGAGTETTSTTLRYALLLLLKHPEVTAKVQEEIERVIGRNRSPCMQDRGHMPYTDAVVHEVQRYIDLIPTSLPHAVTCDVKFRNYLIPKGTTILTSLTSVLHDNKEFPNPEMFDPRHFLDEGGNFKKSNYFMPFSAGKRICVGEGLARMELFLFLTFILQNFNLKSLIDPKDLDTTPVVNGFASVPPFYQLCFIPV

In the case of `CCC(=O)O[C@]1(C(=O)CCl)[C@@H](C)C[C@H]2[C@@H]3CCC4=CC(=O)C=C[C@]4(C)[C@@]3(F)[C@@H](O)C[C@@]21C` [CLOBETASOL PROPIONATE], the Activity entry in data set [1] is reported as “Active”; in [6], “Not Active”; in data set [7] it was “Non-Toxic”; in [8], “Non-Toxic”; in data set [9], “Non-Toxic”; in data set [10] it was “Non-Toxic”. In addition, the result in data set [11], in data set [12] and in [13] was Active. For the same compound, the “inhibition (INH)” value in [2], in [3] and in data set [4] was “Not Active” throughout. Also, the IC50 entry in data set [5] is recorded as “Not Active”.

The values are drawn from ChEMBL document CHEMBL4321880 (J Med Chem, 2020).
